Data: ChEMBL document CHEMBL2440010, “Click chemistry based synthesis of dopamine D4 selective receptor ligands for the selection of potential PET tracers” (Bioorg Med Chem Lett, 2013)
The source made the active and inactive calls. No cut-off for these calls is given here.

Legend:
D(4) dopamine receptor = target: T1, D(4) dopamine receptor (Homo sapiens, UniProt P21917); experiment: Displacement of [3H]spiperone from human D4.4 receptor expressed in CHO cells; format: cell-based
T1 sequence (P21917 whole entry): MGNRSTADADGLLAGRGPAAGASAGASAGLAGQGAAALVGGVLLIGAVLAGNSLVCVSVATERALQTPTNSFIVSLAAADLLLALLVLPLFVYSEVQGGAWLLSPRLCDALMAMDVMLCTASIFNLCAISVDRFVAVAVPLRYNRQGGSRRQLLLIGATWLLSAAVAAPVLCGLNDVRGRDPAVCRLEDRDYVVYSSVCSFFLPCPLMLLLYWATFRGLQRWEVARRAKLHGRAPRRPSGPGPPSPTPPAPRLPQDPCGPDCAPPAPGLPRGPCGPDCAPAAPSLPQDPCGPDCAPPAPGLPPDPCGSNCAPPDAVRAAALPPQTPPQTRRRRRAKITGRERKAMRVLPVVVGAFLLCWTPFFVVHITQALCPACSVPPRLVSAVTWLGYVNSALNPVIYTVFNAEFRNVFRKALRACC
In short: (§1)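 Competition binding against [3H]spiperone on cloned human receptors (D2long, D2short, D3, D4.4) stably expressed in CHO cells. Ki values were taken from two to four independent experiments, each run in triplicate.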

D(1A) dopamine receptor = D(1A) dopamine receptor (Sus scrofa, UniProt P50130); experiment: Displacement of [3H]SCH23390 from D1 receptor in pig striatal membrane; format: cell membranes, Striatum
In short: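 D1 binding on porcine striatal membrane preparations, displacing the D1-selective antagonist [3H]SCH23390. Ki values were taken from two to four independent experiments, each run in triplicate.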

D(2) dopamine receptor [1] = target: T2, D(2) dopamine receptor (Homo sapiens, UniProt P14416); experiment: Displacement of [3H]spiperone from human D2short receptor expressed in CHO cells; format: cell-based; in short: as §1
D(3) dopamine receptor = D(3) dopamine receptor (Homo sapiens, UniProt P35462); experiment: Displacement of [3H]spiperone from human D3 receptor expressed in CHO cells; format: cell-based; in short: as §1
[2] = Displacement of [3H]WAY100635 from 5-HT1A in pig cerebral cortex; format: tissue-based, Sus scrofa
In short: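 Porcine cortical membranes were used with selective radioligands: [3H]WAY100635 for 5-HT1A, [3H]ketanserin for 5-HT2 and [3H]prazosin for α1. Ki values were taken from two to four independent experiments, each run in triplicate.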

D(2) dopamine receptor [3] = target: T2, D(2) dopamine receptor; experiment: Displacement of [3H]spiperone from human D2long receptor expressed in CHO cells; format: cell-based; in short: as §1
[4] = Displacement of [3H]ketanserin from 5-HT2 in pig cerebral cortex; format: tissue-based, Sus scrofa
[5] = target: T3, D(4) dopamine receptor (Homo sapiens) (UniProt P21917); experiment: Antagonist activity at human D4.4 receptor expressed in CHO10001 cells assessed as [3H]thymidine incorporation preincubated at 63 nM for 20 hrs before [3H]thymidine addition by mitogenesis assay; format: cell-based
T3 sequence (whole entry): T1 sequence (P21917 whole entry)

[6] = target: T3, D(4) dopamine receptor (Homo sapiens); experiment: Partial agonist activity at human D4.4 receptor expressed in CHO10001 cells assessed as [3H]thymidine incorporation preincubated at 63 nM for 20 hrs before [3H]thymidine addition by mitogenesis assay; format: cell-based

D(1A) dopamine receptor, sequence (P50130 whole entry): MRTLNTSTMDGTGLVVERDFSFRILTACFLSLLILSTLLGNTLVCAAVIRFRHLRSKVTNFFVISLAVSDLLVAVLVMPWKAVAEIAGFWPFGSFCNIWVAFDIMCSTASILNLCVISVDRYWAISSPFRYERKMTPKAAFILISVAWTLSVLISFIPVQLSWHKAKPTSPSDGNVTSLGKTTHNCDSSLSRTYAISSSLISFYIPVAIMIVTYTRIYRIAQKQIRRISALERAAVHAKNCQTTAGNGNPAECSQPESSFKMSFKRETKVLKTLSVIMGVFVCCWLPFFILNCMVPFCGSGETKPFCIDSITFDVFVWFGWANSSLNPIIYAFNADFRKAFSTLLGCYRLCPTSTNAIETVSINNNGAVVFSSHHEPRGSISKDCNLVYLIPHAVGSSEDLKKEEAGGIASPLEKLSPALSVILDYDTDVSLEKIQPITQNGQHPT
D(3) dopamine receptor, sequence (P35462 whole entry): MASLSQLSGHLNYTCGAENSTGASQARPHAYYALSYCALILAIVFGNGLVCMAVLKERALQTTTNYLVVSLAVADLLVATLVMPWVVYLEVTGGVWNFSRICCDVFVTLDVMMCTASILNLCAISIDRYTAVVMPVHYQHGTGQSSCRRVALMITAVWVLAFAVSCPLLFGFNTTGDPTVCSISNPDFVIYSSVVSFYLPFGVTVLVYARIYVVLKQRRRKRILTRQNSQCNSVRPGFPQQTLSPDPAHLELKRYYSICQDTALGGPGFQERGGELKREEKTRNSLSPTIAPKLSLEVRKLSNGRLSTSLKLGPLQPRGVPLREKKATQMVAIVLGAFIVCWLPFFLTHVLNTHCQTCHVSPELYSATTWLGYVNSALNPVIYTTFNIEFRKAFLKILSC
T2 sequence (P14416 whole entry): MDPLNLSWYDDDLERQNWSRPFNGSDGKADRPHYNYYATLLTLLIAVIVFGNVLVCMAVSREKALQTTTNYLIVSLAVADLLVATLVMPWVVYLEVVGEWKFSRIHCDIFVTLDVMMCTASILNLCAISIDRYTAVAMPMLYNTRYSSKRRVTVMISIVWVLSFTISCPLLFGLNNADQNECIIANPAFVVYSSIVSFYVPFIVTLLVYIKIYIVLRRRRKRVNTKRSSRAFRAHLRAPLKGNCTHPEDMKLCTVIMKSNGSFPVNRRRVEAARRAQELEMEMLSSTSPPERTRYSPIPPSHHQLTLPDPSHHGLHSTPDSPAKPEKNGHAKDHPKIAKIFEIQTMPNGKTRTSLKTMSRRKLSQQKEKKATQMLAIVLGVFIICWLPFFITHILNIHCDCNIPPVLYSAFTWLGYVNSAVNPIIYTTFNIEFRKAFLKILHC

Ki (D(4) dopamine receptor) [nM]	Ki (D(1A) dopamine receptor) [nM]	Ki (D(2) dopamine receptor [1]) [nM]	Ki (D(3) dopamine receptor) [nM]	Ki [2] [nM]	Ki (D(2) dopamine receptor [3]) [nM]	Ki [4] [nM]	Activity [5]	Activity [6] [%]	SMILES
32	16000	1500	5700	650	4100	7800			COc1ccccc1N1CCN(Cc2cn(-c3ccc(OCCCOC4O[C@H](CO)[C@@H](O)[C@H](O)[C@H]4F)cc3)nn2)CC1 (stereo not given in full)
23		750	1700	240	1600	27000			COc1ccccc1N1CCN(Cc2cn(CCOCCF)nn2)CC1
340	77000	51000		18000	24000				COc1ccccc1N1CCN(Cc2cn([C@@H]3O[C@H](CF)[C@@H](O)[C@H](O)[C@H]3O)nn2)CC1
500	54000	42000	17000	12000	23000	38000			COc1ccccc1N1CCN(Cc2cn([C@@H]3O[C@H](CO)[C@@H](O)[C@H](O)[C@H]3F)nn2)CC1

More lines, now with the values behind:

SMILES	Ki (D(4) dopamine receptor) [nM]	Ki (D(1A) dopamine receptor) [nM]	Ki (D(2) dopamine receptor [1]) [nM]	Ki (D(3) dopamine receptor) [nM]	Ki [2] [nM]	Ki (D(2) dopamine receptor [3]) [nM]	Ki [4] [nM]	Activity [5]	Activity [6] [%]
COc1ccccc1N1CCN(Cc2cn(-c3ccc(OCCOCCOCCF)cc3)nn2)CC1	100	43000	2900	200	560	2700	8200		
COc1ccccc1N1CCN(Cc2cn(CCCCCCF)nn2)CC1	20	26000	560	800	54	460	6400		
COc1ccccc1N1CCN(Cc2cn(-c3ccc(OCCCF)cc3)nn2)CC1	5.1	38000	520	2800	420	340		Active	
COc1ccccc1N1CCN(Cc2cn(-c3ccc(OCCCOCCF)cc3)nn2)CC1	16	3600	770	2900	480	440	9000		
COc1ccccc1N1CCN(Cc2cn(CCOCCOCCOCCF)nn2)CC1	680	60000	4700	7600	770	8300	18000		
COc1ccccc1N1CCN(Cc2cn(CCOCCOCCF)nn2)CC1	150	30000	3400	5100	870	7700	23000		
COc1ccccc1N1CCN(Cc2cn(-c3ccc(OCCF)cc3)nn2)CC1	14	45000	18000	17000	420	1600	10000		27
